Measurements: ChEMBL document CHEMBL2016555, “4-Methoxy-N-[2-(trifluoromethyl)biphenyl-4-ylcarbamoyl]nicotinamide: A Potent and Selective Agonist of S1P1” (ACS Med Chem Lett, 2011)
Values after ≈ are worked out from the molar mass of the structure shown.

What was measured:
[1] = Solubility of the compound in 0.01 M aqueous HCl; assay type: physicochemical
[2] = Intrinsic clearance in rat liver microsomes after 30 mins; assay type: ADME, Microsome; settings: read-out: CLH
[3] = Solubility of the compound in simulated intestinal fluid; assay type: physicochemical
[4] = Efflux ratio of apparent permeability across pig LLC-PK1 cells; assay type: ADME, cell-based, Sus scrofa
In short: (§1)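 Permeability across porcine proximal tubule LLC-PK1 cell monolayers; apparent permeability (Papp) and efflux ratio determined.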

Rattus norvegicus [5] = test: Immunosuppressive activity in Lewis rat assessed as change in peripheral lymphocyte count at 1 mg/kg, po after 24 hrs relative to vehicle treated control; assay type: functional
In short: (§2)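 Female Lewis rats (N = 5/group) given one oral dose of 1 mg/kg (20% captisol, 1% HPMC, 1% pluronic F68, pH 2.1 with MSA); blood lymphocyte count and total plasma compound measured at 24 h; POC vs vehicle, ANOVA/Dunnett's test.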

[6] = target: T1, Sphingosine 1-phosphate receptor 1 (Homo sapiens, UniProt P21453); test: Agonist activity at human S1P1 expressed in U2OS cells coexpressing eGFP assessed as receptor internalization after 1 hr by microscopic analysis relative to 1-(4-(6-benzylbenzofuran-2-yl)-3-fluorobenzyl)azetidine-3-carboxylic acid; assay type: functional, cell-based
T1 sequence (P21453 whole entry, the tested form may be a part): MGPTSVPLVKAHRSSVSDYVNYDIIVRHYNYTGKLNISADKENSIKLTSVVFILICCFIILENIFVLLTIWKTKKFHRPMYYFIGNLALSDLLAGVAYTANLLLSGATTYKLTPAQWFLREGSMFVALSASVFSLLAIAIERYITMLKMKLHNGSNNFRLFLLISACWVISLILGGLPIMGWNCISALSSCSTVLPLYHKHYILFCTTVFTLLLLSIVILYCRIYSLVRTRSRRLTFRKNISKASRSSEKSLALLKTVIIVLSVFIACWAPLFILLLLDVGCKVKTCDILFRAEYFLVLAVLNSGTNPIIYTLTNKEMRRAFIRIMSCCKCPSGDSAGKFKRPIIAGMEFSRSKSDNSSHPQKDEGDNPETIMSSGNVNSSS
In short: (§3)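 Human S1P1–eGFP fusion protein expressed in U2OS cells; agonism read as receptor internalization; EC50 derived, efficacy expressed relative to 1-(4-(6-benzylbenzofuran-2-yl)-3-fluorobenzyl)azetidine-3-carboxylic acid at 1.0 μM.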

Plasma = test: Plasma concentration in Lewis rat at 1 mg/kg, po at 24 hrs; assay type: ADME, organism-based; parameters: dose 1 mg/kg, route oral; settings: in vivo, 24 h, BLD = below limit of detection; in short: as §2
[7] = Solubility of the compound in phosphate buffer saline at pH 7.4; assay type: physicochemical; settings: phosphate buffered saline
[8] = target: T1, Sphingosine 1-phosphate receptor 1; test: Agonist activity at human S1P1 expressed in U2OS cells coexpressing eGFP assessed as receptor internalization after 1 hr by microscopic analysis; assay type: functional, cell-based; in short: as §3
[9] = Apparent permeability across pig LLC-PK1 cells; assay type: ADME, cell-based, Sus scrofa; in short: as §1
[10] = Volume of distribution at steady state in Sprague-Dawley rat at 1 mg/kg, iv; assay type: ADME, organism-based; parameters: dose 1 mg/kg, route intravenous; settings: in vivo, read-out: Vdss
[11] = target: T2, Sphingosine 1-phosphate receptor 5 (Homo sapiens, UniProt Q9H228); test: Agonist activity at human S1P5 expressed in CHO-K1 cells coexpressing Gq/i5 assessed as calcium mobilization-induced bioluminescence change measured for 90 secs by fluorimetry relative to S1P; assay type: functional, cell-based
T2 sequence (Q9H228 whole entry): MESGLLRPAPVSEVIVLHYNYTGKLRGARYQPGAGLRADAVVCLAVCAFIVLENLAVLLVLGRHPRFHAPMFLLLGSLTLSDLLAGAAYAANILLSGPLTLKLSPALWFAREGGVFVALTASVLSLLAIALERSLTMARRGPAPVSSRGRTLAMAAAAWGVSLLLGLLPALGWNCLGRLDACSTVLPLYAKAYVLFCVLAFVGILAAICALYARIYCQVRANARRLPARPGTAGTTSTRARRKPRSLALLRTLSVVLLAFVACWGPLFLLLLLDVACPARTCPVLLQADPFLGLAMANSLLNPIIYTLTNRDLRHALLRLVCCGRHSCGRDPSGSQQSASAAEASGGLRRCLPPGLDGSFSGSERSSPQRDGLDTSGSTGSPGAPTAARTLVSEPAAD
In short: (§4)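 CHO-K1 cells expressing the human S1P receptor subtype plus chimeric Gq/i5; Ca2+ mobilization measured; efficacy relative to S1P at 0.20 μM; compounds not reaching >10% of control activity reported as > highest concentration tested.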

[12] = Plasma concentration in Lewis rat at 0.3 mg/kg, po at 24 hrs; assay type: ADME, organism-based; parameters: dose 0.3 mg/kg, route oral
In short: (§5)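 Female Lewis rats dosed orally once at 0.30, 1.0 or 3.0 mg/kg (N = 5; 3.0 mg/kg group N = 3) in 20% HPBCD, 1% HPMC, 1% pluronic F68, pH 2.1 with MSA; blood lymphocytes and plasma concentration at 24 h; ANOVA/Dunnett's vs vehicle.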

Rattus norvegicus [13] = test: Toxicity in Sprague-Dawley rat assessed as increase in cholesterol level at 200 mg/kg, po administered qd for 4 days; assay type: organism-based; parameters: dose 200 mg/kg, route oral; settings: in vivo, 96 h
In short: (§6)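 Male Sprague-Dawley rats, N = 3/group, dosed orally once daily for 4 days at 50 or 200 mg/kg. Endpoints were mortality, clinical signs, body weight, and clinical chemistry including total bilirubin and cholesterol.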

Rattus norvegicus [14] = test: Immunosuppressive activity in po dosed Lewis rat assessed as change in peripheral lymphocyte count at 3 mg/kg, po after 24 hrs relative to vehicle treated control; assay type: functional; in short: as §5
[15] = AUC (0 to 48 hrs) in Sprague-Dawley rat at 3 mg/kg, po; assay type: ADME, organism-based; parameters: time < 48 hr, dose 3 mg/kg, route oral; settings: plasma
Rattus norvegicus [16] = test: Toxicity in Sprague-Dawley rat assessed as adverse clinical signs at 200 mg/kg, po administered qd for 4 days; assay type: organism-based; parameters: dose 200 mg/kg, route oral; settings: in vivo, 96 h; in short: as §6
Rattus norvegicus [17] = test: Toxicity in Sprague-Dawley rat assessed as weight loss at 200 mg/kg, po administered qd for 4 days; assay type: organism-based; parameters: dose 200 mg/kg, route oral; settings: in vivo, 96 h; in short: as §6
[18] = target: T2, Sphingosine 1-phosphate receptor 5; test: Agonist activity at human S1P5 expressed in CHO-K1 cells coexpressing Gq/i5 assessed as calcium mobilization-induced bioluminescence change measured for 90 secs by fluorimetry; assay type: functional, cell-based; in short: as §4
[19] = Half life in Sprague-Dawley rat at 1 mg/kg, iv; assay type: ADME, organism-based; parameters: dose 1 mg/kg, route intravenous; settings: in vivo
PXR (NR1I2) = target: T3, PXR (NR1I2) (Homo sapiens, UniProt O75469); test: Induction of human PXR at 10 uM relative to control; settings: read-out: Activity
T3 sequence (O75469 whole entry): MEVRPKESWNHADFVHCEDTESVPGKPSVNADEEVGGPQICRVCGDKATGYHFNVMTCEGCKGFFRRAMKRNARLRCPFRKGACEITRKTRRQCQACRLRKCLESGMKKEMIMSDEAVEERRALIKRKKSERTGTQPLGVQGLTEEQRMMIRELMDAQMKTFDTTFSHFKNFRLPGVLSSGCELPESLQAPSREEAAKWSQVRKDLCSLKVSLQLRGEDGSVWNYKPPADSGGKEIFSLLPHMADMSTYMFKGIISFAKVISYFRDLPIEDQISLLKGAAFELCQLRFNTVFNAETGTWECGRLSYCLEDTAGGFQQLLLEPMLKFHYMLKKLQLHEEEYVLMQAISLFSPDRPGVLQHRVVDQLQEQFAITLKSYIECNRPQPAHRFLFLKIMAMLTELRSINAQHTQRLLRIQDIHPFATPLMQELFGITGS

[20] = AUC (0 to 48 hrs) in Sprague-Dawley rat at 1 mg/kg, iv; assay type: ADME, organism-based; parameters: time < 48 hr, dose 1 mg/kg, route intravenous; settings: plasma
Rattus norvegicus [21] = test: Toxicity in Sprague-Dawley rat assessed as increase in bilirubin level at 50 mg/kg, po administered qd for 4 days; assay type: organism-based; parameters: dose 50 mg/kg, route oral; settings: in vivo, 96 h; in short: as §6
Rattus norvegicus [22] = test: Toxicity in Sprague-Dawley rat assessed as mortality at 50 mg/kg, po administered qd for 4 days; assay type: organism-based; parameters: dose 50 mg/kg, route oral; settings: in vivo, 96 h; in short: as §6
[23] = Bioavailability in Sprague-Dawley rat at 3 mg/kg, po and 1 mg/kg, iv; assay type: ADME, organism-based; settings: in vivo
[24] = target: Voltage-gated inwardly rectifying potassium channel KCNH2 (Homo sapiens, UniProt Q12809); test: Inhibition of human ERG
Sequence of Voltage-gated inwardly rectifying potassium channel KCNH2 (Q12809 whole entry): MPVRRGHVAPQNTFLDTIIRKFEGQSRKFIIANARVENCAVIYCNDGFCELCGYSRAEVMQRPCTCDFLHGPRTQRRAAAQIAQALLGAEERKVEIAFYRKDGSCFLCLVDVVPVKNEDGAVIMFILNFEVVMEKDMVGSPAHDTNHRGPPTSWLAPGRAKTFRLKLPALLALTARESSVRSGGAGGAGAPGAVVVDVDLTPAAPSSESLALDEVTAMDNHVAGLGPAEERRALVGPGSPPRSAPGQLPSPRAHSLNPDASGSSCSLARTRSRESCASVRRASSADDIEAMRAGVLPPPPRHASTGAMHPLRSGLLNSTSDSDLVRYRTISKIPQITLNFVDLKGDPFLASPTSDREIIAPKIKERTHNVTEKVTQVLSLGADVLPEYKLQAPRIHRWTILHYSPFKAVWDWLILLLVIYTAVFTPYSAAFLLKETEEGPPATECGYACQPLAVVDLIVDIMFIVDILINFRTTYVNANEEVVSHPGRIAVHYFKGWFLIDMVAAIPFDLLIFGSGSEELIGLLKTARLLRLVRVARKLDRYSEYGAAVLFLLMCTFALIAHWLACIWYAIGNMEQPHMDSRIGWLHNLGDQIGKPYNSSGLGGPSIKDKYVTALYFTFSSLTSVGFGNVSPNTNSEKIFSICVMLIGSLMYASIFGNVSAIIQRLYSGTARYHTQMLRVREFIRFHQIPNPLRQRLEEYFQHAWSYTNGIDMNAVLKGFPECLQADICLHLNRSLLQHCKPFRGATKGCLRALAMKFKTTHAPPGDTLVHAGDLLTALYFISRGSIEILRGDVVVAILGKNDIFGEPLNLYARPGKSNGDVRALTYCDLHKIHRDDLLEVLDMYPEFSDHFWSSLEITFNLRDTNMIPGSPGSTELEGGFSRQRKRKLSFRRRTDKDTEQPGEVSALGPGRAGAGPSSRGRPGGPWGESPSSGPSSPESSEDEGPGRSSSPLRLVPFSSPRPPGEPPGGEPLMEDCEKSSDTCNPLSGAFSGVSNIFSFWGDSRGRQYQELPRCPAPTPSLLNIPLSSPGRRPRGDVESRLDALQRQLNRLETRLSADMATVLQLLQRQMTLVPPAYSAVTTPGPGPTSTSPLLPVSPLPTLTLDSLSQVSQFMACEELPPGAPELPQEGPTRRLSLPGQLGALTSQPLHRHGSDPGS

Rattus norvegicus [25] = test: Toxicity in Sprague-Dawley rat assessed as clinical signs at 50 mg/kg, po administered qd for 4 days; assay type: organism-based; parameters: dose 50 mg/kg, route oral; settings: in vivo, 96 h; in short: as §6
[26] = Plasma protein binding in Sprague-Dawley rat in vitro by ultracentrifugation; settings: read-out: PPB (converted)
[27] = Plasma concentration in Lewis rat at 3 mg/kg, po at 24 hrs; assay type: ADME, organism-based; parameters: dose 3 mg/kg, route oral; in short: as §5
[28] = target: T4, Sphingosine 1-phosphate receptor 4 (Homo sapiens, UniProt O95977); test: Agonist activity at human S1P4 expressed in CHO-K1 cells coexpressing Gq/i5 assessed as calcium mobilization-induced bioluminescence change after measured for 90 secs by fluorimetry; assay type: functional, cell-based
T4 sequence (O95977 whole entry): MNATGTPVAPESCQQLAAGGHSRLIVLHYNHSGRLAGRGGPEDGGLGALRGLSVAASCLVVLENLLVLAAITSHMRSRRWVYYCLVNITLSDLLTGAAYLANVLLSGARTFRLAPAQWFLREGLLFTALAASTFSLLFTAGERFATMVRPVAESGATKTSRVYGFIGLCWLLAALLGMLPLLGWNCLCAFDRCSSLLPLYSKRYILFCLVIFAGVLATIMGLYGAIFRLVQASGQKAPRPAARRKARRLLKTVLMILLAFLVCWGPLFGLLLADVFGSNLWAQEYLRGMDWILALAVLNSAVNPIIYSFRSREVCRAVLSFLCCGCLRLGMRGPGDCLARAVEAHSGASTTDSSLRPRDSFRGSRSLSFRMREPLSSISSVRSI

Rattus norvegicus [29] = test: Immunosuppressive activity in po dosed Lewis rat assessed as change in peripheral lymphocyte count after 24 hrs relative to vehicle treated control; assay type: functional, organism-based; in short: as §5
[30] = target: Sphingosine 1-phosphate receptor 2 (Homo sapiens, UniProt O95136); test: Agonist activity at human S1P2 expressed in CHO-K1 cells coexpressing Gq/i5 assessed as intracellular calcium release by fluorimetry; assay type: functional, cell-based; in short: as §4
Sequence of Sphingosine 1-phosphate receptor 2 (O95136 whole entry): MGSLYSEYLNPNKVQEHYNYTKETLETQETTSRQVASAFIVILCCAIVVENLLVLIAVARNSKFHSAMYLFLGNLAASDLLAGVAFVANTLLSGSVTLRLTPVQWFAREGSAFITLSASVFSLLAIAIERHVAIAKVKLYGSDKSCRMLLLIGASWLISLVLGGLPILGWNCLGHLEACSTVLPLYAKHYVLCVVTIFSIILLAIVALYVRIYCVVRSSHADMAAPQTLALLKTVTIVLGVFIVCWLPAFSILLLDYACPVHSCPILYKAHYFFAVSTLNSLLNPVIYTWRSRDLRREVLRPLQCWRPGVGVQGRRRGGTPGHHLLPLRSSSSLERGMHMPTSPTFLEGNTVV

[31] = Clearance in Sprague-Dawley rat at 1 mg/kg, iv; assay type: ADME, organism-based; parameters: dose 1 mg/kg, route intravenous; settings: in vivo
Rattus norvegicus [32] = test: Toxicity in Sprague-Dawley rat assessed as increase in bilirubin level at 200 mg/kg, po administered qd for 4 days; assay type: organism-based; parameters: dose 200 mg/kg, route oral; settings: in vivo, 96 h; in short: as §6
Cytochrome P450 2D6 = Cytochrome P450 2D6 (Homo sapiens, UniProt P10635); test: Inhibition of human CYP2D6; assay type: ADME
Sequence of Cytochrome P450 2D6 (P10635 whole entry): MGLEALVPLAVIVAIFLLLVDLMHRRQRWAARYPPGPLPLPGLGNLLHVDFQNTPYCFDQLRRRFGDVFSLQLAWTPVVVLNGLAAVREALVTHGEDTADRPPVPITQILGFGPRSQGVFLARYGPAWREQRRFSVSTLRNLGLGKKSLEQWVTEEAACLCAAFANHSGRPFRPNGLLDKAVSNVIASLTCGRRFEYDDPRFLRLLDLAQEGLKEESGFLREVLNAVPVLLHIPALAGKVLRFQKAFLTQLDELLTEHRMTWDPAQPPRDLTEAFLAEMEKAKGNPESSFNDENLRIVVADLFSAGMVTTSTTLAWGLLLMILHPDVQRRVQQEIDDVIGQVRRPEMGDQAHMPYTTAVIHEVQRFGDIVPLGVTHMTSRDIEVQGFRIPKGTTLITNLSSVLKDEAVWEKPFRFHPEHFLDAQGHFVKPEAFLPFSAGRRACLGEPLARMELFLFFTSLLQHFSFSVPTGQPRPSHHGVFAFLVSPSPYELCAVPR

[33] = target: Sphingosine 1-phosphate receptor 3 (Homo sapiens, UniProt Q99500); test: Agonist activity at human S1P3 expressed in CHO-K1 cells coexpressing Gq/i5 assessed as intracellular calcium release by fluorimetry; assay type: functional, cell-based; in short: as §4
Sequence of Sphingosine 1-phosphate receptor 3 (Q99500 whole entry): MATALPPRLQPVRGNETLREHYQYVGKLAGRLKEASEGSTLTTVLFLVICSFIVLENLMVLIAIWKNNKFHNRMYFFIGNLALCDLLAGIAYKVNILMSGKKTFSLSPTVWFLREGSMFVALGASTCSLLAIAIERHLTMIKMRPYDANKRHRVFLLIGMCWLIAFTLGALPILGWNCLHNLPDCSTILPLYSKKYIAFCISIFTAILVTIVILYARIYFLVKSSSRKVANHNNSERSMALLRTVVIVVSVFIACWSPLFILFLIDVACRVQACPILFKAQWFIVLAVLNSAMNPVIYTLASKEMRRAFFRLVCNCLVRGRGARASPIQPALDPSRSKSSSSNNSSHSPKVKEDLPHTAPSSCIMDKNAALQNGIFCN

Rattus norvegicus [34] = test: Toxicity in Sprague-Dawley rat assessed as mortality at 200 mg/kg, po administered qd for 4 days; assay type: organism-based; parameters: dose 200 mg/kg, route oral; settings: in vivo, 96 h; in short: as §6
Rattus norvegicus [35] = test: Toxicity in Sprague-Dawley rat assessed as weight loss at 50 mg/kg, po administered qd for 4 days; assay type: organism-based; parameters: dose 50 mg/kg, route oral; settings: in vivo, 96 h; in short: as §6
Rattus norvegicus [36] = test: AUC (0 to 48 hrs) in Sprague-Dawley rat at 100 mg/kg, po; assay type: ADME, organism-based, Plasma; parameters: time < 48 hr, dose 100 mg/kg, route oral; settings: in vivo

COc1ccccc1C(=O)NC(=O)Nc1ccc(C(C)C)c(C(F)(F)F)c1
solubility [1]: < 1 µg/mL | microsomal CLint [2]: < 14 µL/min/mg | solubility [3]: 6.9 µg/mL (≈ 18.1 µM) | efflux ratio [4]: 1 | Activity (Rattus norvegicus [5]): -16% | Efficacy [6]: 110% | Cp (Plasma): BLD | solubility [7]: < 1 µg/mL | EC50 [8]: 0.014 µM | Papp [9]: 2.1 ×10⁻⁶ cm/s

COc1ccncc1C(=O)NC(=O)Nc1ccc(-c2ccccc2)c(C(F)(F)F)c1
microsomal CLint [2]: < 14 µL/min/mg | Vd [10]: 6.3 L/kg | Efficacy [11]: 58% | concentration at 24 h [12]: 17 ng/mL | Activity (Rattus norvegicus [13]): Toxic | Activity (Rattus norvegicus [14]): 81% | AUC(0-t) at 48 h [15]: 13000 ng·h/mL | Activity (Rattus norvegicus [16]): Non-toxic | Activity (Rattus norvegicus [17]): Non-toxic | EC50 [18]: 4.3 µM | half-life [19]: 19 h | activity at 10 µM (PXR (NR1I2)): 3.7% | Activity (Rattus norvegicus [5]): -67% | AUC(0-t) at 48 h [20]: 3400 ng·h/mL | Activity (Rattus norvegicus [21]): Toxic | Activity (Rattus norvegicus [22]): Non-toxic | bioavailability [23]: 140% | IC50 [24]: > 10 µM | Activity (Rattus norvegicus [25]): Non-toxic | fraction unbound [26]: 0.05 | concentration at 24 h [27]: 160 ng/mL | EC50 [28]: > 50 µM | Activity (Rattus norvegicus [29]): Dose-dependent effect | EC50 [30]: > 25 µM | Efficacy [6]: 96% | clearance [31]: 4.17 mL/min/kg | Activity (Rattus norvegicus [32]): Toxic | IC50 (Cytochrome P450 2D6): > 30 µM | EC50 [33]: > 25 µM | Activity (Rattus norvegicus [34]): Non-toxic | Activity (Rattus norvegicus [35]): Non-toxic | AUC (Rattus norvegicus [36]): 350000 ng·h/mL
